Experimental data: paper PMC6299372 (International Journal of Biological Sciences, 2018)

Tests used:
MsepCSP5 = target: T1, MsepCSP5 (Mythimna separata, UniProt A0A5H2NAD7); assay: Fluorescence competitive binding assay with the probe 1-NPN; settings: for IC50: displacement of 1-NPN from MsepCSP5; for Ki: Ki = IC50/(1+[1-NPN]/K1-NPN); for Kd: dissociation constant (Kd) of MsepCSP5/1-NPN complex, Scatchard plot
T1 sequence (A0A5H2NAD7 1-127): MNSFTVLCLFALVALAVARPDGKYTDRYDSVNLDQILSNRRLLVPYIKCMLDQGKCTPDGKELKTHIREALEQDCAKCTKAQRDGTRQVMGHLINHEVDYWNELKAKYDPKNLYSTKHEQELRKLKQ
Procedure, shortened: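 Recombinant MsepCSP5 was expressed in E. coli BL21(DE3) as inclusion bodies, refolded, Ni-affinity purified, and His-tag cleaved with enterokinase, then dialyzed into Tris-HCl at pH 5.0 or 7.4. Protein at 2 μM in 30 mM Tris-HCl was titrated with 1-NPN (0–20 μM final). Ex 337 nm, Em 360–600 nm, 25°C. Ligand stocks were in methanol. Kd came from Scatchard plots, and Ki from IC50 corrected for 1-NPN. Three independent replicates.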

M. separata [1] = assay: Y-tube olfactometer behavioral bioassay; assay type: in vivo, Mythimna separata; settings: for females attracted to / preferring the volatile: female moths; for females attracted to / preferring the volatile / males attracted to / preferring the volatile: volatile vs liquid paraffin control, 10 µl volatile; for behavioral response of M. separata to the volatile (in words): male and female moths; for males attracted to / preferring the volatile: male moths
Procedure, shortened: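 Y-tube olfactometer with arms 3.0 cm × 26 cm, charcoal-filtered humidified air at 6.0 L min-1. 10 µl volatile on 10×10 mm filter paper was set against a liquid paraffin control. Three-day-old moths were isolated about 30 min beforehand, and separate olfactometers were used per sex. Each moth had 10 min to respond. Tests ran in the dark under orange light, 1–2 h after sunset, at 25±1°C and 70±5% RH. 30 females and 30 males per volatile.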

M. separata [2] = assay: Post-RNAi Y-tube olfactometer bioassay; assay type: in vivo, Mythimna separata; settings: 72 h old moths of both sexes, after RNAi
Procedure, shortened: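 Seven-day-old pupae were injected with dsMsepCSP5 (1 µl of 2.5 µg µL-1) into abdominal segments 3–4. Non-injected and dsGFP-injected pupae served as controls. Pupae were held at 25±1°C and 70±5% RH until eclosion. 72 h-old moths of both sexes were tested in the same Y-tube assay (two volatiles, 10 µl vs liquid paraffin, 10 min per moth). 30 females and 30 males per volatile.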

| IC50 (MsepCSP5; IC50, pH 5.0) | IC50 (MsepCSP5; IC50, pH 7.4) | Ki (MsepCSP5; Ki, pH 5.0) | Ki (MsepCSP5; Ki, pH 7.4) | binding affinity to MsepCSP5 (in words) (MsepCSP5; pH 5.0) | Molecule | further results |
| --- | --- | --- | --- | --- | --- | --- |
| 15 µM | 49.3 µM | 7.15 µM | 19.5 µM |  | CCCCCCCCCCCCCCCCCCC [Nonadecane] |  |
| 41.3 µM | 65.3 µM | 19.7 µM | 25.8 µM |  | C=CC(C)(O)CCC=C(C)C (stereo not shown) [Linalool] |  |
| 478 µM | 522 µM | 228 µM | 207 µM |  | CCCCCCCCCCCCC [Tridecane] |  |
|  |  |  |  |  | Farnesene | Ki (MsepCSP5; pH 5.0): 35.6 µM; IC50 (MsepCSP5; pH 5.0): 74.7 µM; Ki (MsepCSP5; pH 7.4): 21.5 µM; IC50 (MsepCSP5; pH 7.4): 54.4 µM |
|  |  |  |  |  | Cc1ccc(C(C)C)cc1 [4-lsopropyltoluene] | Ki (MsepCSP5; pH 5.0): 14.4 µM; IC50 (MsepCSP5; pH 5.0): 30.2 µM; Ki (MsepCSP5; pH 7.4): 20.7 µM; IC50 (MsepCSP5; pH 7.4): 52.3 µM |
| 8.27 µM | 43.8 µM | 3.95 µM | 17.4 µM |  | CC1=CCC(=C(C)C)CC1 [Terpinolene] |  |
|  |  |  |  |  | CC(=O)/C=C/C1=C(C)CCCC1(C)C [β-Lonone] | Ki (MsepCSP5; pH 5.0): 2.09 µM; IC50 (MsepCSP5; pH 5.0): 4.38 µM; Ki (MsepCSP5; pH 7.4): 5.06 µM; IC50 (MsepCSP5; pH 7.4): 12.8 µM |
| 15.2 µM | 47.8 µM | 7.25 µM | 18.9 µM |  | CCCCCCCCCCCCCCCCCCCC [Eicosane] |  |
| 74.3 µM | 58.3 µM | 35.5 µM | 23.1 µM |  | CCCCCCCCCCCCCCCC [Hexadecane] |  |
| 17 µM | 34.2 µM | 8.1 µM | 13.5 µM | high binding affinity | CCC/C=C/CO [Trans-2-hexen-1-ol] |  |
| 14 µM | 29.8 µM | 6.71 µM | 11.8 µM | high binding affinity | CCC(O)CC [3-Pentanol] | females attracted to / preferring the volatile (M. separata [1]): 80%; preference of dsMsepCSP5-treated moths for the volatile (in words) (M. separata [2]): non-significant preference |
|  |  |  |  |  | C=C(C)[C@H]1CC=C(C)CC1 [R-(+)-Limonene] | Ki (MsepCSP5; pH 5.0): 5.18 µM; IC50 (MsepCSP5; pH 5.0): 10.8 µM; Ki (MsepCSP5; pH 7.4): 15 µM; IC50 (MsepCSP5; pH 7.4): 37.9 µM |
| 10.8 µM | 47.5 µM | 5.18 µM | 18.8 µM |  | COC(=O)c1ccccc1 [Methyl benzoate] | females attracted to / preferring the volatile (M. separata [1]): 70%; behavioral response of M. separata to the volatile (in words) (M. separata [1]): strong positive responses; males attracted to / preferring the volatile (M. separata [1]): 67% |
| 13 µM | 18.3 µM | 6.2 µM | 7.23 µM | high binding affinity | C=CC(C)(O)CCC=C(C)CCC=C(C)C (mixture of isomers) [Nerolidol] |  |
| 21.7 µM | 20.8 µM | 10.4 µM | 8.22 µM |  | CCCCCCCCCCCCCC [Tetradecane] |  |
| 8.84 µM | 19.4 µM | 4.22 µM | 7.67 µM |  | CCOC(C)=O [Ethylacetate] |  |

| IC50 (MsepCSP5; IC50, pH 5.0) | IC50 (MsepCSP5; IC50, pH 7.4) | Ki (MsepCSP5; Ki, pH 5.0) | Ki (MsepCSP5; Ki, pH 7.4) | binding affinity to MsepCSP5 (in words) (MsepCSP5; pH 5.0) | Molecule | further results |
| --- | --- | --- | --- | --- | --- | --- |
| 12.6 µM | 198 µM | 6.02 µM | 78.3 µM | high binding affinity | CC1=CC[C@@H](C(C)(C)O)CC1 [α -Terpineol] |  |
|  |  |  |  | high binding | CCCCCCCCCCCC=O [Dodecyl aldehyde] | Ki (MsepCSP5; pH 5.0): 7.17 µM; IC50 (MsepCSP5; pH 5.0): 15 µM; Ki (MsepCSP5; pH 7.4): 6.86 µM; IC50 (MsepCSP5; pH 7.4): 17.3 µM |
|  |  |  |  |  | CC1=CC[C@@](O)(C(C)C)CC1 [(-)-Terpinen-4-ol] | Ki (MsepCSP5; pH 5.0): 4.33 µM; IC50 (MsepCSP5; pH 5.0): 9.07 µM; Ki (MsepCSP5; pH 7.4): 13.6 µM; IC50 (MsepCSP5; pH 7.4): 34.4 µM |
|  |  |  |  |  | CC1=CC=C(C(C)C)CC1 [α -Terpinene] | Ki (MsepCSP5; pH 5.0): 8.19 µM; IC50 (MsepCSP5; pH 5.0): 17.2 µM; Ki (MsepCSP5; pH 7.4): 8.77 µM; IC50 (MsepCSP5; pH 7.4): 22.2 µM |
| 13 µM | 32.4 µM | 6.22 µM | 12.8 µM |  | CC/C=C\CCOC(C)=O [Cis-3-hexenyl acetate] |  |
| 7.95 µM | 63 µM | 3.8 µM | 24.9 µM | high binding affinity | CCCCCC(C)O (stereo not shown) [2-Heptanol] | males attracted to / preferring the volatile (M. separata [1]): 80% |
| 18.6 µM | 14.9 µM | 8.9 µM | 5.89 µM |  | CCCCCC [Hexane] |  |
| 9.31 µM | 14.6 µM | 4.45 µM | 5.79 µM | high binding affinity | CC12CCC(CC1)C(C)(C)O2 [Eucalyptol] |  |
| 9.13 µM | 16.2 µM | 4.36 µM | 6.43 µM | high binding affinity | C=CC(O)CCCCC (stereo not shown) [1-Octen-3-ol] | preference of dsMsepCSP5-treated moths for the volatile (in words) (M. separata [2]): non-significant preference |
| 5.15 µM | 21.6 µM | 2.46 µM | 8.56 µM |  | CCCCCCCCCC(C)=O [2-Undecanone] | behavioral response of M. separata to the volatile (in words) (M. separata [1]): no obvious preference |
| 9.28 µM | 21.4 µM | 4.43 µM | 8.46 µM | high binding | CCCCCC=O [Hexanal] |  |
| 7.17 µM | 23.6 µM | 3.42 µM | 9.34 µM |  | CCCCCCCC [Octane] |  |
| 727 µM | 227 µM | 347 µM | 89.7 µM |  | CC/C=C\CCO [Cis-3-hexen-1-ol] |  |
| 10.4 µM | 13.9 µM | 4.95 µM | 5.51 µM |  | CCCCCCCCCCCC(C)=O [2Tridecanone] |  |
|  |  |  |  |  | c1ccc(Nc2cccc3ccccc23)cc1 [1-NPN, N-phenyl-1-naphthylamine, reference compound] | Kd (MsepCSP5; pH 5.0): 2.91 µM; Kd (MsepCSP5; pH 7.4): 3.65 µM |

| Molecule | IC50 (MsepCSP5; IC50, pH 5.0) | IC50 (MsepCSP5; IC50, pH 7.4) | Ki (MsepCSP5; Ki, pH 5.0) | Ki (MsepCSP5; Ki, pH 7.4) | binding affinity to MsepCSP5 (in words) (MsepCSP5; pH 5.0) | further results |
| --- | --- | --- | --- | --- | --- | --- |
| OC1CCCCC1 [Cyclohexanol] | 71.5 µM | 136 µM | 34.2 µM | 54 µM |  |  |
| CCC/C=C/C=O [Trans-2-hexenal] | 43.4 µM | 22.9 µM | 20.7 µM | 9.08 µM | moderate binding |  |
